In EPA's CvTdb concentration-time database:

Key:
[1] = tested on: Mouse; assay: concentration in plasma after dosing; settings: 3 h; dosed: 2-Hydroxy-4-methoxybenzophenone; 50 mg/kg; iv; Female; B6C3F1
[2] = tested on: Rat; assay: concentration in plasma after dosing; settings: dosed: 2-Hydroxy-4-methoxybenzophenone, 100 mg/kg, oral, Female, F344
[3] = tested on: Rat; assay: concentration in plasma after dosing; settings: dosed: 2-Hydroxy-4-methoxybenzophenone, 500 mg/kg, oral, Male, F344
[4] = tested on: Mouse; assay: concentration in plasma after dosing; settings: 10 min; dosed: 2-Hydroxy-4-methoxybenzophenone; 250 mg/kg; oral; Female; B6C3F1
[5] = tested on: Rat; assay: concentration in plasma after dosing; settings: 6 h; dosed: 2-Hydroxy-4-methoxybenzophenone; 500 mg/kg; oral; Male; F344
[6] = tested on: Mouse; assay: concentration in plasma after dosing; settings: 10 min; dosed: 2-Hydroxy-4-methoxybenzophenone; 500 mg/kg; oral; Female; B6C3F1
[7] = tested on: Rat; assay: concentration in plasma after dosing; settings: dosed: 2-Hydroxy-4-methoxybenzophenone, 250 mg/kg, oral, Male, F344
[8] = tested on: Rat; assay: concentration in plasma after dosing; settings: dosed: 2-Hydroxy-4-methoxybenzophenone, 250 mg/kg, oral, Female, F344
[9] = tested on: Mouse; assay: concentration in plasma after dosing; settings: dosed: 2-Hydroxy-4-methoxybenzophenone, 100 mg/kg, oral, Female, B6C3F1
[10] = tested on: Rat; assay: concentration in plasma after dosing; settings: 12 h; dosed: Primidone; 80 mg/kg; oral; Female; Harlan Sprague-Dawley
[11] = tested on: Rat; assay: concentration in plasma after dosing; settings: 9 h; dosed: Primidone; 130 mg/kg; oral; Male; F344
[12] = tested on: Rat; assay: concentration in plasma after dosing; settings: 12 h; dosed: Primidone; 80 mg/kg; oral; Female; F344
[13] = tested on: Rat; assay: concentration in plasma after dosing; settings: 1.5 h; dosed: alpha-Thujone; 50 mg/kg; oral; Male; Harlan Sprague Dawley
[14] = tested on: Rat; assay: concentration in plasma after dosing; settings: 5 min; dosed: alpha-Thujone; 25 mg/kg; oral; Male; Harlan Sprague Dawley
[15] = tested on: Rat; assay: concentration in plasma after dosing; settings: 2 min; dosed: alpha-Thujone; 25 mg/kg; oral; Female; Harlan Sprague Dawley
[16] = tested on: Rat; assay: concentration in plasma after dosing; settings: 1.5 h; dosed: alpha-Thujone; 50 mg/kg; oral; Female; Harlan Sprague Dawley
[17] = tested on: Rat; assay: concentration in plasma after dosing; settings: 6 h; dosed: alpha-Thujone; 50 mg/kg; oral; Female; Harlan Sprague Dawley
[18] = tested on: Rat; assay: concentration in plasma after dosing; settings: 6 h; dosed: alpha-Thujone; 25 mg/kg; oral; Male; Harlan Sprague Dawley
[19] = tested on: Rat; assay: concentration in plasma after dosing; settings: 3 h; dosed: alpha-Thujone; 50 mg/kg; oral; Male; Harlan Sprague Dawley
[20] = tested on: Rat; assay: concentration in plasma after dosing; settings: 6 h; dosed: alpha-Thujone; 50 mg/kg; oral; Female; Harlan Sprague Dawley; remark: listed apart in the source
[21] = tested on: Rat; assay: concentration in liver after dosing; settings: 192 h; dosed: Perfluorohexane-1-sulphonic acid – potassium salt; 16 mg/kg; oral; Female; F344
[22] = tested on: Rat; assay: concentration in liver after dosing; settings: 3 h; dosed: Perfluorohexane-1-sulphonic acid – potassium salt; 16 mg/kg; oral; Female; F344
[23] = tested on: Rat; assay: concentration in liver after dosing; settings: 6 h; dosed: Perfluorohexane-1-sulphonic acid – potassium salt; 16 mg/kg; oral; Female; Harlan Sprague Dawley
[24] = tested on: Rat; assay: concentration in liver after dosing; settings: 6 h; dosed: Perfluorohexane-1-sulphonic acid – potassium salt; 16 mg/kg; oral; Female; Harlan Sprague Dawley; remark: listed apart in the source
[25] = tested on: Rat; assay: concentration in liver after dosing; settings: 192 h; dosed: Perfluorohexane-1-sulphonic acid – potassium salt; 16 mg/kg; oral; Female; Harlan Sprague Dawley
[26] = tested on: Rat; assay: concentration in plasma after dosing; settings: dosed: Pyridine, 25 mg/kg, oral, Male, F344
[27] = tested on: Rat; assay: concentration in plasma after dosing; settings: dosed: Pyridine, 5 mg/kg, iv, Male, F344
[28] = tested on: Rat; assay: concentration in plasma after dosing; settings: 0.25 h; dosed: Pyridine; 10 mg/kg; iv; Male; F344
[29] = tested on: Rat; assay: concentration in plasma after dosing; settings: dosed: Methyleugenol, 37 mg/kg, oral, Female, F344/N
[30] = tested on: Rat; assay: concentration in plasma after dosing; settings: dosed: Methyleugenol, 37 mg/kg, oral, Male, F344/N
[31] = tested on: human; settings: dosed: trichloroethylene, 100 ppm, inhalation, duration: 4 hr, person
How it was run: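 A PubMed search, classifier screening and manual review identified published in vivo toxicokinetic studies, which together with two structured collections supplied concentration-versus-time and amount-versus-time points. Points were mostly digitised from plot screenshots with WebPlotDigitizer, otherwise copied from tables. Dose, route, subject details and medium were hand-curated from each paper, and sampling and analytical methods are those of the sources, often unreported.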

O=C(c1ccccc1)c1ccc(O)cc1O [2,4-Dihydroxybenzophenone]
concentration in plasma [1]: 57.7 ng/mL | concentration in plasma ([2]; 0.25 h): 165 ng/mL | concentration in plasma ([2]; 4 h): 105 ng/mL | concentration in plasma ([3]; 10 min): 78.6 ng/mL | concentration in plasma ([3]; 10 h): 107 ng/mL | concentration in plasma [4]: 1290 ng/mL | concentration in plasma [5]: 245 ng/mL | concentration in plasma [6]: 4230 ng/mL | concentration in plasma ([7]; 0.5 h): 256 ng/mL | concentration in plasma ([7]; 10 h): 66.8 ng/mL | concentration in plasma ([8]; 0.25 h): 359 ng/mL | concentration in plasma ([8]; 4 h): 135 ng/mL | concentration in plasma ([9]; 2.5 min): 68 ng/mL | concentration in plasma ([9]; 10 min): 115 ng/mL | concentration in plasma ([9]; 0.25 h): 303 ng/mL | concentration in plasma ([9]; 2 h): 34.9 ng/mL | concentration in plasma ([9]; 3 h): 30.3 ng/mL

CCC1(c2ccccc2)C(=O)NCNC1=O [Primidone]
concentration in plasma [10]: 1400 ng/mL | concentration in plasma [11]: 10400 ng/mL | concentration in plasma [12]: 15800 ng/mL

CC(C)[C@]12CC(=O)[C@H](C)[C@H]1C2 [alpha-Thujone]
concentration in plasma [13]: 360 ng/mL | concentration in plasma [14]: 93.4 ng/mL | concentration in plasma [15]: 10.6 ng/mL | concentration in plasma [16]: 323 ng/mL | concentration in plasma [17]: 192 ng/mL | concentration in plasma [18]: 42.9 ng/mL | concentration in plasma [19]: 357 ng/mL | concentration in plasma [20]: 162 ng/mL

O=S(=O)([O-])C(F)(F)C(F)(F)C(F)(F)C(F)(F)C(F)(F)C(F)(F)F.[K+] [Perfluorohexane-1-sulphonic acid – potassium salt]
concentration in liver [21]: 38200 ng/g | concentration in liver [22]: 57000 ng/g | concentration in liver [23]: 33000 ng/g | concentration in liver [24]: 48400 ng/g | concentration in liver [25]: 1660 ng/g

c1ccncc1 [Pyridine]
concentration in plasma ([26]; 5 min): 7460 ng/mL | concentration in plasma ([26]; 4 h): 15900 ng/mL | concentration in plasma ([27]; 0.05 h): 4210 ng/mL | concentration in plasma ([27]; 4 h): 2060 ng/mL | concentration in plasma [28]: 4510 ng/mL

C=CCc1ccc(OC)c(OC)c1 [Methyleugenol]
concentration in plasma ([29]; 5 min): 173 ng/mL | concentration in plasma ([29]; 4 h): 9.95 ng/mL | concentration in plasma ([30]; 10 min): 268 ng/mL | concentration in plasma ([30]; 2 h): 32 ng/mL

OCC(Cl)(Cl)Cl [trichloroethanol]
amount in urine after dosing ([31]; 1 h): 13 mg | amount in urine after dosing ([31]; 2 h): 11 mg | amount in urine after dosing ([31]; 4 h): 21.5 mg | amount in urine after dosing ([31]; 8 h): 36.3 mg | amount in urine after dosing ([31]; 12 h): 31.4 mg | amount in urine after dosing ([31]; 16 h): 26.7 mg | amount in urine after dosing ([31]; 24 h): 33.6 mg | amount in urine after dosing ([31]; 36 h): 39.7 mg | amount in urine after dosing ([31]; 48 h): 22.6 mg | amount in urine after dosing ([31]; 60 h): 17 mg | amount in urine after dosing ([31]; 72 h): 11.5 mg | amount in urine after dosing ([31]; 84 h): 6.52 mg | amount in urine after dosing ([31]; 96 h): 3.88 mg | amount in urine after dosing ([31]; 108 h): 6 mg | amount in urine after dosing ([31]; 120 h): 3.14 mg | amount in urine after dosing ([31]; 132 h): 2.17 mg | amount in urine after dosing ([31]; 144 h): 1.65 mg | amount in urine after dosing ([31]; 156 h): 0.88 mg | amount in urine after dosing ([31]; 168 h): 1.08 mg | amount in urine after dosing ([31]; 180 h): 1.17 mg
